Reference: ChEMBL document CHEMBL3272255, “Substituted alpah-methylbenzyl and tricyclic arylalkyl lactamimides as inhibitors of blood platelet aggregation” (J Med Chem, 1976)

Key:
Cavia porcellus [1] = assay: Antiplatelet activity in guinea pig assessed as inhibition of 0.8 ug/ml ADP-induced platelet aggregation measured as change in light transmittance at 10 mg/kg, po for 4 days measured at 2 hrs post last dose by aggregometric analysis relative to control; type: functional
How it was run: (§1)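 Dosing was oral by stomach tube for 4 days, alongside an untreated control group. Blood was drawn by heart puncture 2 h after the final dose, then citrated PRP was isolated and adjusted for aggregometry. ADP was added in vitro at the stated concentration. The read-out was the maximum increase in light transmittance (ΔT); group means were compared, treated vs control.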

Cavia porcellus [2] = assay: Antiplatelet activity in guinea pig assessed as inhibition of 0.8 ug/ml ADP-induced platelet aggregation measured as change in light transmittance at 100 mg/kg, po for 1 day by aggregometric analysis relative to control; type: functional; conditions: 24 h
Cavia porcellus [3] = assay: Antiplatelet activity in guinea pig assessed as inhibition of 0.8 ug/ml ADP-induced platelet aggregation measured as area between aggregation curve and baseline transmittance at 100 mg/kg, po for 4 days measured at 2 hrs post last dose by aggregometric analysis relative to control; type: functional
How it was run: (§2)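 Guinea pigs were dosed by stomach tube at the stated dose daily for 4 days, with an untreated control group kept in parallel. Blood was taken by heart puncture 2 h after the last dose, and citrated PRP was isolated and adjusted. ADP was added in vitro. Total response was the area between the aggregation curve and baseline transmittance over 5 min, measured by planimeter. Percent inhibition came from group-average total response, treated vs control.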

Cavia porcellus [4] = assay: Antiplatelet activity in guinea pig assessed as inhibition of 0.25 ug/ml ADP-induced platelet aggregation measured as change in light transmittance at 30 mg/kg, po for 4 days measured at 2 hrs post last dose by aggregometric analysis relative to control; type: functional; how it was run: as §1
Cavia porcellus [5] = assay: Antiplatelet activity in guinea pig assessed as 0.45 ug/ml ADP-induced platelet aggregation measured as change in light transmittance at 100 mg/kg, po for 1 day by aggregometric analysis; conditions: 24 h
Cavia porcellus [6] = assay: Antiplatelet activity in guinea pig assessed as inhibition of 0.4 ug/ml ADP-induced platelet aggregation measured as area between aggregation curve and baseline transmittance at 10 mg/kg, po for 4 days measured at 2 hrs post last dose by aggregometric analysis relative to control; type: functional; how it was run: as §2
Cavia porcellus [7] = assay: Antiplatelet activity in guinea pig assessed as inhibition of 0.35 ug/ml ADP-induced platelet aggregation measured as change in light transmittance at 30 mg/kg, po for 4 days measured at 2 hrs post last dose by aggregometric analysis relative to control; type: functional; how it was run: as §1
Cavia porcellus [8] = assay: Antiplatelet activity in guinea pig assessed as inhibition of 0.35 ug/ml ADP-induced platelet aggregation measured as area between aggregation curve and baseline transmittance at 30 mg/kg, po for 4 days measured at 2 hrs post last dose by aggregometric analysis relative to control; type: functional; how it was run: as §2
Cavia porcellus [9] = assay: Antiplatelet activity in guinea pig assessed as inhibition of 0.4 ug/ml ADP-induced platelet aggregation measured as change in light transmittance at 10 mg/kg, po for 4 days measured at 2 hrs post last dose by aggregometric analysis relative to control; type: functional; how it was run: as §1
Cavia porcellus [10] = assay: Antiplatelet activity in guinea pig assessed as inhibition of 0.8 ug/ml ADP-induced platelet aggregation measured as area between aggregation curve and baseline transmittance at 100 mg/kg, po for 1 day by aggregometric analysis relative to control; type: functional; conditions: 24 h
[11] = Antiplatelet activity in human platelet rich plasma assessed as inhibition of ADP-induced platelet aggregation at 100 ug/ml after 20 mins by aggregometric analysis relative to control; type: functional
How it was run: (§3)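 Human blood came from fasting donors who had taken no drugs for 5 days. It was citrated 1:9 with 3.8% sodium citrate. PRP was prepared at 100g for 10 min and PPP at 1500g for 15 min, and PRP was diluted with autologous PPP to 400000 platelets/mm³. Compound or saline control was incubated 20 min at 37°, then ADP was added at 2 μg/ml final. Percent inhibition was calculated from maximal ΔT, test vs control.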

Cavia porcellus [12] = assay: Antiplatelet activity in guinea pig assessed as inhibition of 0.8 ug/ml ADP-induced platelet aggregation measured as change in light transmittance at 100 mg/kg, po for 4 days measured at 2 hrs post last dose by aggregometric analysis relative to control; type: functional; how it was run: as §1
[13] = Antiplatelet activity in human platelet rich plasma assessed as inhibition of ADP-induced platelet aggregation at 30 ug/ml after 20 mins by aggregometric analysis relative to control; type: functional; how it was run: as §3
[14] = Antiplatelet activity in human platelet rich plasma assessed as inhibition of ADP-induced platelet aggregation at 10 ug/ml after 20 mins by aggregometric analysis relative to control; type: functional; how it was run: as §3
Cavia porcellus [15] = assay: Antiplatelet activity in guinea pig assessed as inhibition of 0.8 ug/ml ADP-induced platelet aggregation measured as change in light transmittance at 30 mg/kg, po for 4 days measured at 2 hrs post last dose by aggregometric analysis relative to control; type: functional; how it was run: as §1
Cavia porcellus [16] = assay: Antiplatelet activity in guinea pig assessed as 0.45 ug/ml ADP-induced platelet aggregation measured as change in light transmittance at 100 mg/kg, po for 4 days measured at 2 hrs post last dose by aggregometric analysis
Cavia porcellus [17] = assay: Antiplatelet activity in guinea pig assessed as inhibition of 0.8 ug/ml ADP-induced platelet aggregation measured as area between aggregation curve and baseline transmittance at 10 mg/kg, po for 4 days measured at 2 hrs post last dose by aggregometric analysis relative to control; type: functional; how it was run: as §2
Cavia porcellus [18] = assay: Antiplatelet activity in guinea pig assessed as inhibition of 0.45 ug/ml ADP-induced platelet aggregation measured as area between aggregation curve and baseline transmittance at 100 mg/kg, po for 1 day by aggregometric analysis relative to control; type: functional; conditions: 24 h
Cavia porcellus [19] = assay: Antiplatelet activity in guinea pig assessed as inhibition of 0.45 ug/ml ADP-induced platelet aggregation measured as area between aggregation curve and baseline transmittance at 30 mg/kg, po for 4 days measured at 2 hrs post last dose by aggregometric analysis relative to control; type: functional; how it was run: as §2
Cavia porcellus [20] = assay: Antiplatelet activity in guinea pig assessed as inhibition of 0.45 ug/ml ADP-induced platelet aggregation measured as change in light transmittance at 30 mg/kg, po for 4 days measured at 2 hrs post last dose by aggregometric analysis relative to control; type: functional; how it was run: as §1
Cavia porcellus [21] = assay: Antiplatelet activity in guinea pig assessed as inhibition of 0.8 ug/ml ADP-induced platelet aggregation measured as area between aggregation curve and baseline transmittance at 30 mg/kg, po for 4 days measured at 2 hrs post last dose by aggregometric analysis relative to control; type: functional; how it was run: as §2
Cavia porcellus [22] = assay: Antiplatelet activity in guinea pig assessed as inhibition of 0.45 ug/ml ADP-induced platelet aggregation measured as area between aggregation curve and baseline transmittance at 100 mg/kg, po for 4 days measured at 2 hrs post last dose by aggregometric analysis relative to control; type: functional; how it was run: as §2
Cavia porcellus [23] = assay: Antiplatelet activity in guinea pig assessed as inhibition of 0.25 ug/ml ADP-induced platelet aggregation measured as area between aggregation curve and baseline transmittance at 30 mg/kg, po for 4 days measured at 2 hrs post last dose by aggregometric analysis relative to control; type: functional; how it was run: as §2
Cavia porcellus [24] = assay: Toxicity in guinea pig assessed as mortality at 300 mg/kg, po measured after third dose; type: organism-based; set-up: dose 300 mg/kg, route oral; conditions: in vivo
[25] = Antiplatelet activity in human platelet rich plasma assessed as platelet factor-3 release at 300 ug/ml after 20 mins relative to control

Compound: CCCC(C/N=C1/CCCCCN1)(c1ccccc1)c1ccccc1.Cl
- ΔT % at 10 mg/kg (Cavia porcellus [1]): 35.2%
- ΔT % at 100 mg/kg (Cavia porcellus [2]): 36%
- inhibition in vivo at 100 mg/kg (Cavia porcellus [3]): 20%
- ΔT % at 30 mg/kg (Cavia porcellus [4]): 21.2%
- ΔT % at 100 mg/kg (Cavia porcellus [5]): 21.4%
- inhibition in vivo at 10 mg/kg (Cavia porcellus [6]): 21%
- ΔT % at 30 mg/kg (Cavia porcellus [7]): 24.8%
- inhibition in vivo at 30 mg/kg (Cavia porcellus [8]): 55%
- ΔT % at 10 mg/kg (Cavia porcellus [9]): 14.6%
- inhibition in vivo at 100 mg/kg (Cavia porcellus [10]): 12%
- inhibition at 100 µg/mL [11]: 100%
- ΔT % at 100 mg/kg (Cavia porcellus [12]): 62.7%
- inhibition at 30 µg/mL [13]: 57%
- inhibition at 10 µg/mL [14]: 1%
- ΔT % at 30 mg/kg (Cavia porcellus [15]): 35.3%
- ΔT % at 100 mg/kg (Cavia porcellus [16]): 34.3%
- inhibition in vivo at 10 mg/kg (Cavia porcellus [17]): 26%
- inhibition in vivo at 100 mg/kg (Cavia porcellus [18]): 13%
- inhibition in vivo at 30 mg/kg (Cavia porcellus [19]): 18%
- ΔT % at 30 mg/kg (Cavia porcellus [20]): 19.7%
- inhibition in vivo at 30 mg/kg (Cavia porcellus [21]): 14%
- inhibition in vivo at 100 mg/kg (Cavia porcellus [22]): 70%
- inhibition in vivo at 30 mg/kg (Cavia porcellus [23]): 63%
- Activity (Cavia porcellus [24]): Toxic
- %max [25]: 0.13%
